Measured values taken from PMC9059116 (Journal of Medicinal Chemistry, 2022).

Key:
Format in all cases: cell-based
[1] = tested on: eIF4E phosphorylation (MNK1/2 activity) in MDA-MB-231 cells; test: western blot of eIF4E phosphorylation; conditions: for inhibition of eIF4E phosphorylation: MDA-MB-231 cells, 24 h, western blot
How it was run: (§1)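 MDA-MB-231 cells were grown in DMEM with 10% heat-inactivated FBS and penicillin/streptomycin, seeded at 6000 cells/cm² 24 h before treatment. DMSO was kept below 0.5%, with DMSO as negative control. Immunoblotting used ECL detection, with β-actin (1:20 000) probed.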

MDA-MB-231 cells = test: crystal violet growth assay, MDA-MB-231; conditions: MDA-MB-231, 72 h, up to 200 nM
How it was run: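 Cells kept in DMEM (4.5 g/L glucose) with 10% heat-inactivated FBS and penicillin/streptomycin at 37 °C, 5% CO2. Seeded at 6000 cells/cm², treated 24 h later for 72 h; DMSO kept below 0.5%, DMSO as negative control. Fixed 30 min in 4% formaldehyde, PBS washes, stained 15 min with 0.5% crystal violet, dye dissolved in 15% AcOH, OD 595 nm. Three independent experiments, standard deviation.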

[2] = tested on: MNK1 phosphorylation at T209/214 in MDA-MB-231 cells; test: western blot of MNK1 phosphorylation at T209/214 in MDA-MB-231 cells; conditions: MDA-MB-231, 24 h
How it was run: as §1

[3] = biological target: MNK1-eIF4G interaction in HEK-293 cells (Homo sapiens, UniProt Q9BUB5); test: immunoprecipitation of endogenous eIF4G, MNK1-eIF4G interaction in HEK-293 cells; conditions: HEK-293, 20 μM EB1 or 100 nM eFT508, UV irradiation and 40 min recovery
Sequence of MNK1-eIF4G interaction in HEK-293 cells (Q9BUB5 1-424 isoform Q9BUB5-2): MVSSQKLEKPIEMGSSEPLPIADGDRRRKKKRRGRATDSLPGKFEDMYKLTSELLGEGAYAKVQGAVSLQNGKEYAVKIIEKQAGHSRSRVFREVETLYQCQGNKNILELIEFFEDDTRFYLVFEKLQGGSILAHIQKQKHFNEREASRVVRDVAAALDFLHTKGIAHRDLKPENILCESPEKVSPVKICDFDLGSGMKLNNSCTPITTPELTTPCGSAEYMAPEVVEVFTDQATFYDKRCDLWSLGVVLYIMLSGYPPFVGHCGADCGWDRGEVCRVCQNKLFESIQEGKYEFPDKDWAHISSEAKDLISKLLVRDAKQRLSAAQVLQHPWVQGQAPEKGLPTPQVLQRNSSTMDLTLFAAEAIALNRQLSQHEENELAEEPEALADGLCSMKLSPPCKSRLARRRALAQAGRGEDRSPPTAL
How it was run: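 HEK-293 cells were treated 24 h with DMSO or inhibitor, then UV-irradiated (60 J/m²) and recovered 40 min at 37 °C. Anti-eIF4G was bound to protein A beads (4 h, 4 °C), then incubated overnight at 4 °C with about 2 mg precleared lysate. Beads were washed, boiled 5 min at 95 °C, and probed for MNK1 by immunoblot.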

| SMILES | inhibition of eIF4E phosphorylation after UV stimulation ([1]; MDA-MB-231, pretreatment with inhibitor, UV irradiation, 40 min recovery) | inhibition of eIF4E phosphorylation [1] | inhibition of eIF4E phosphorylation ([1]; listed as EB1) | effect on cell growth (MDA-MB-231 cells) | effect on activating phosphorylation of MNK1 at T209/214 [2] | effect on interaction between MNK1 and eIF4G [3] |
| --- | --- | --- | --- | --- | --- | --- |
| Nc1n[nH]c2nc(-c3ccccc3)cc(-c3ccccc3)c12 [6b, 4,6-Diphenyl-1H-pyrazolo[3,4-b]pyridin-3-amine] | strongly inhibited eIF4E phosphorylation | clear inhibition of eIF4E phosphorylation | more potent than CGP5738 but less active than the eFT508 | – | – | – |
| Cc1cc(Nc2cc(N)ncn2)c(=O)n2c1C(=O)NC21CCCCC1 [eFT508 (3), eFT508] | – | complete inhibition of eIF4E phosphorylation can be already observed at low nanomolar concentrations | – | not able to inhibit the growth | strongly induced phosphorylation of MNKs at T209/214 | strongest interaction of eIF4G with MNK1 |
| Nc1ncnc2[nH]nc(Nc3ccc(F)cc3)c12 [CGP57380 (2), CGP57380] | – | – | – | – | strongly induced phosphorylation of MNKs at T209/214 | – |
